The text below walks through data of ChEMBL document CHEMBL3259711, “Synthesis, anti-HIV and cytostatic evaluation of 3'-deoxy-3'-fluorothymidine (FLT) pro-nucleotides” (Bioorg Med Chem Lett, 2014).

pEC50, pIC50: −log10 of the molar value. Where only a bound is given, the exact number is not on record here.

The subject of data set [1] is Human immunodeficiency virus 1. As to the kind of experiment: Antiretroviral activity against HIV-1 3B infected in human CEM/0 cells expressing thymidine kinase assessed as inhibition of virus-induced giant cell formation after 4 to 5 days by microscopic analysis. Format: functional, organism-based. The settings on record: Human immunodeficiency virus 1, 3B, CCRF-CEM. In a few lines: (§1)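 CEM cells (~3 × 10⁵/mL; wild-type or thymidine kinase-deficient) infected with 100 CCID₅₀/mL HIV-1(IIIB) or HIV-2(ROD) with serial compound dilutions; 4–5 days at 37 °C, humidified CO₂. Syncytium (giant cell) formation scored microscopically; EC₅₀ = concentration inhibiting giant cell formation by 50%. Means of at least 2–3 independent experiments.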

Data set [2] relates to Human immunodeficiency virus 2. As to the kind of experiment: Antiretroviral activity against HIV-2 ROD infected in human CEM/0 cells expressing thymidine kinase assessed as inhibition of virus-induced giant cell formation after 4 to 5 days by microscopic analysis. Format: functional, organism-based. The settings on record: Human immunodeficiency virus 2, ISOLATE ROD, CCRF-CEM. In a few lines:
as §1

Data set [3] concerns Human immunodeficiency virus 2. Nature of the data set: Antiretroviral activity against HIV-2 ROD infected in thymidine kinase-deficient human CEM cells assessed as inhibition of virus-induced giant cell formation after 4 to 5 days by microscopic analysis. Format: functional, organism-based. The settings on record: Human immunodeficiency virus 2, ISOLATE ROD, CCRF-CEM. In a few lines:
as §1

Data set [4] deals with CCRF-CEM. As to the kind of experiment: Cytostatic activity against human CEM/0 cells expressing thymidine kinase assessed as inhibition of cell proliferation after 48 hrs by Coulter counter analysis. The class given is functional, cell-based. In a few lines: (§2)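 Tumour cells ((5–7.5) × 10⁴ per well) grown with test compound for 48 h at 37 °C, humidified CO₂; cells counted by Coulter counter. IC₅₀ = concentration inhibiting proliferation by 50%. Means of at least 2–3 independent experiments.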

The subject of data set [5] is CCRF-CEM. As to the kind of experiment: Cytostatic activity against thymidine kinase-deficient human CEM cells assessed as inhibition of cell proliferation after 48 hrs by Coulter counter analysis. Format: functional, cell-based. An outline of the steps: as §2
The next data set relates to L1210. As to the kind of experiment: Cytostatic activity against mouse L1210 cells assessed as inhibition of cell proliferation after 48 hrs by Coulter counter analysis. The class given is functional, cell-based. The note with it: L1210, 48 h. In a few lines: as §2
The nature of data set [6]: Cytostatic activity against human CEM/0 cells expressing thymidine kinase assessed as inhibition of cell proliferation at EC50 after 48 hrs by Coulter counter analysis. The settings on record: ccrf-cem. The class given is cell-based.
Data set [7] concerns CCRF-CEM. As to the kind of experiment: Cytostatic activity against thymidine kinase-deficient human CEM cells assessed as inhibition of cell proliferation at EC50 after 48 hrs by Coulter counter analysis. The class given is cell-based.
For data set [8], the system named is Human immunodeficiency virus 2. As to the kind of experiment: Ratio of EC50 for HIV-2 ROD infected in thymidine kinase-deficient human CEM cells to EC50 for HIV-2 ROD infected in human CEM/0 cells expressing thymidine kinase. The class given is functional, ISOLATE ROD, CCRF-CEM.

For orientation: pEC50 means −log10 of the EC50, conventionally taken in molar units. For orientation: pIC50 means the negative decadic logarithm of the IC50, by convention in mol/L.

For `Cc1cn([C@H]2C[C@H](F)[C@@H](COP(=O)(N[C@@H](C)C(=O)OC(C)(C)C)Oc3cccc4ccccc34)O2)c(=O)[nH]c1=O` (some centres undefined), the pEC50 was 5.64 in [1], 5.33 in [2] and less than 4.30 in [3]. Further, the pIC50 in the data set with CCRF-CEM [4] was 3.83; with CCRF-CEM [5] it was less than 3.60; in the data set with L1210, 4.44.
Turning to `Cc1cn([C@H]2C[C@H](F)[C@@H](COP(=O)(N[C@@H](C)C(=O)OCc3ccccc3)Oc3cccc4ccccc34)O2)c(=O)[nH]c1=O` (some centres undefined), the values for the negative-log EC50 (pEC50) in data set [1], in [2] and in data set [3] were 6.92, 6.74 and 5.68, respectively. Also, the results for the pIC50 in the data set with CCRF-CEM [4], with CCRF-CEM [5] and in the data set with L1210 were 4.27, 4.24 and 5.28, respectively.
As to `COC(=O)[C@H](C)NP(=O)(OC[C@H]1O[C@@H](n2cc(C)c(=O)[nH]c2=O)C[C@@H]1F)Oc1cccc2ccccc12` (some centres undefined), the negative-log EC50 (pEC50) in data set [1] was 6.37; in [2], 6.19; in [3], 5.52. In addition, the pIC50 in the data set on CCRF-CEM [4] is 4.18; with CCRF-CEM [5], 3.95; with L1210, 5.52.
Regarding `COC(=O)[C@H](C)NP(=O)(OC[C@H]1O[C@@H](n2cc(C)c(=O)[nH]c2=O)C[C@@H]1F)Oc1ccccc1` (some centres undefined), the pEC50 in data set [1] was 6.26; in data set [2] it was 5.89; in [3], 5.33. For the same compound, the pIC50 is less than 3.60 in the data set on CCRF-CEM [4], less than 3.60 in the data set on CCRF-CEM [5] and 5.09 with L1210.
Regarding `Cc1cn([C@H]2C[C@H](F)[C@@H](COP(=O)(N[C@@H](C)C(=O)OC(C)C)Oc3ccccc3)O2)c(=O)[nH]c1=O` (some centres undefined), the values for the pEC50 in data set [1], in [2] and in data set [3] were 6.12, 5.96 and 4.55, respectively. The negative logarithm of the IC50 (pIC50) in the data set with CCRF-CEM [4] was 3.84; with CCRF-CEM [5], less than 3.60; in the data set on L1210, 4.64.
With `CCOC(=O)[C@H](C)NP(=O)(OC[C@H]1O[C@@H](n2cc(C)c(=O)[nH]c2=O)C[C@@H]1F)Oc1ccccc1` (some centres undefined), the pEC50 was 7.00 in [1], 6.62 in data set [2] and 5.89 in data set [3]. The values for the negative logarithm of the IC50 (pIC50) in the data set on CCRF-CEM [4], with CCRF-CEM [5] and in the data set with L1210 were less than 3.60, less than 3.60 and 5.36, respectively.
As for `Cc1cn([C@H]2C[C@H](F)[C@@H](COP(=O)(N[C@@H](C)C(=O)OC(C)C)Oc3cccc4ccccc34)O2)c(=O)[nH]c1=O` (some centres undefined), the negative logarithm of the EC50 (pEC50) was 6.25 in data set [1], 6.00 in [2] and less than 4.30 in data set [3]. For the same compound, the negative logarithm of the IC50 (pIC50) in the data set with CCRF-CEM [4] is 3.69; in the data set with CCRF-CEM [5] it was less than 3.60; in the data set with L1210, 4.62.
`Cc1cn([C@H]2C[C@H](F)[C@@H](COP(=O)(N[C@@H](C)C(=O)OC(C)(C)C)Oc3ccccc3)O2)c(=O)[nH]c1=O` (some centres undefined): the values for the pEC50 in data set [1], in data set [2] and in data set [3] were 6.54, 6.05 and less than 4.30, respectively. Also, the pIC50 in the data set with CCRF-CEM [4] was 3.91; in the data set on CCRF-CEM [5], less than 3.60; in the data set on L1210, 5.20.
With `Cc1cn([C@H]2C[C@H](F)[C@@H](COP(=O)(N[C@@H](C)C(=O)OCC(C)(C)C)Oc3cccc4ccccc34)O2)c(=O)[nH]c1=O` (some centres undefined), the pEC50 in data set [1] was 7.49; in data set [2], 7.10; in [3], 6.06. Also, the pIC50 is 4.85 in the data set on CCRF-CEM [4], 4.70 in the data set on CCRF-CEM [5] and 5.72 in the data set with L1210. The Activity entry (in data set [6]; in the data set on CCRF-CEM [7]) was “Non-toxic” throughout. In addition, the Ratio EC50 in [8] was found to be 10.
With `Cc1cn([C@H]2C[C@H](F)[C@@H](COP(=O)(N[C@@H](C)C(=O)OCc3ccccc3)N[C@@H](C)C(=O)OCc3ccccc3)O2)c(=O)[nH]c1=O`, the pEC50 was 7.44 in data set [1], 6.89 in [2] and 6.00 in data set [3]. Moreover, the results for the pIC50 in the data set on CCRF-CEM [4], in the data set on CCRF-CEM [5] and in the data set with L1210 were 4.77, 4.66 and 5.92, respectively. Further, the Activity entry (in [6]; in the data set with CCRF-CEM [7]) was “Non-toxic” in each case.
In the case of `Cc1cn([C@H]2C[C@H](F)[C@@H](COP(=O)(N[C@@H](C)C(=O)OCc3ccccc3)Oc3ccccc3)O2)c(=O)[nH]c1=O` (some centres undefined), the pEC50 in data set [1] was 6.89; in [2], 6.74; in data set [3], 5.70. In addition, the pIC50 with CCRF-CEM [4] is 3.93; with CCRF-CEM [5], 3.76; in the data set on L1210 it was 5.24.
For `COP(=O)(N[C@@H](C)C(=O)OCc1ccccc1)OC[C@H]1O[C@@H](n2cc(C)c(=O)[nH]c2=O)C[C@@H]1F` (some centres undefined), the pEC50 in [1] was 6.19; in [2] it was 5.80; in data set [3], 4.05. The negative-log IC50 (pIC50) in the data set on CCRF-CEM [4] was 4.00; in the data set on CCRF-CEM [5], less than 3.60; in the data set on L1210, 4.37.
Turning to `Cc1cn([C@H]2C[C@H](F)[C@@H](COP(=O)(N[C@@H](C)C(=O)OC3CCCCC3)Oc3cccc4ccccc34)O2)c(=O)[nH]c1=O` (some centres undefined), the pEC50 in data set [1] was 7.32; in data set [2], 6.85; in [3], 5.70. For the same compound, the pIC50 in the data set with CCRF-CEM [4] is 4.89; with CCRF-CEM [5] it was 4.70; in the data set with L1210, 5.54. The Activity entry (in data set [6]; in the data set with CCRF-CEM [7]) was “Non-toxic” throughout.
In the case of `Cc1cn([C@H]2C[C@H](F)[C@@H](CO)O2)c(=O)[nH]c1=O` [ALOVUDINE], the pEC50 in data set [1] is 8.21; in data set [2] it was 7.74; in data set [3] it was less than 4.30. In addition, the pIC50 is 4.41 in the data set on CCRF-CEM [4], less than 3.60 with CCRF-CEM [5] and 7.09 in the data set on L1210. Moreover, the Ratio EC50 in data set [8] is greater than 1000.
Regarding `CCOC(=O)[C@H](C)NP(=O)(OC[C@H]1O[C@@H](n2cc(C)c(=O)[nH]c2=O)C[C@@H]1F)Oc1cccc2ccccc12` (some centres undefined), the pEC50 in [1] is 6.80; in data set [2], 6.74; in data set [3], 5.28. For the same compound, the pIC50 was 4.09 in the data set on CCRF-CEM [4], 3.86 with CCRF-CEM [5] and 5.22 in the data set on L1210.
Turning to `Cc1cn([C@H]2C[C@H](F)[C@@H](COP(=O)(N[C@@H](C)C(=O)OCC(C)(C)C)N[C@@H](C)C(=O)OCC(C)(C)C)O2)c(=O)[nH]c1=O`, the figures for the pEC50 in data set [1], in data set [2] and in data set [3] were 7.77, 7.35 and 4.70, respectively. For the same compound, the results for the negative-log IC50 (pIC50) with CCRF-CEM [4], with CCRF-CEM [5] and with L1210 were 4.18, 4.37 and 5.42, respectively.
